Measured values gathered from unrelated publications.
Protocols differ between the studies behind these lines.
HTR1D: 5-hydroxytryptamine receptor 1D (HTR1D, Homo sapiens, UniProt P28221)
ALOX5: Polyunsaturated fatty acid 5-lipoxygenase (ALOX5, Homo sapiens, UniProt P09917)

SMILES | target | read-out | mode | technique | notes | measurement | value
C[C@@]1(F)[C@H](O)[C@@H](COP(=O)(O)OP(=O)(O)OP(=O)(O)O)O[C@H]1n1ccc(=O)[nH]c1=O | DNA polymerase subunit gamma-1 (POLG, Homo sapiens, UniProt P54098) | enzyme activity | inhibitor |  |  | IC50 | > 100 µM
C[C@H](N)Cn1ncc2ccc3c(c21)CCCO3 | HTR1D | ligand displacement |  | radioligand |  | Ki | 6.9 µM
OC(c1ccc(F)cc1)C(F)(F)CCN1CCC(O)(c2ccc(Cl)cc2)CC1 (racemic) | HTR1D | cell-free assay |  | radioligand |  | Ki | 4.88 µM
O=C(CCCCCCNC(=O)c1cnc(N(c2ccccc2)c2ccccc2)nc1)NO | ATP-dependent translocase ABCB1 (ABCB1, Homo sapiens, UniProt P08183) | ATPase activity | activator |  | cell membranes | EC50 | ~7.5 µM
CSCC[C@H](NC(=O)[C@H](Cc1c[nH]c2ccccc12)NC(=O)CNC(=O)[C@H](Cc1ccc(O)cc1)NC(=O)[C@H](C)NC(=O)[C@@H](CCC(=O)O)NC(=O)CN1CCN(CC(=O)O)CCN(CC(=O)O)CCN(CC(=O)O)CC1)C(=O)N[C@@H](CC(=O)O)C(=O)N(C)[C@@H](Cc1ccccc1)C(N)=O | Gastrin/cholecystokinin type B receptor (Rattus norvegicus, UniProt P30553) | ligand displacement |  | radioligand |  | IC50 | 0.0226 µM
CC(C)Cc1ccc([C@H](C)C(=O)O)cc1 | Histone acetyltransferase KAT2B (KAT2B, Homo sapiens, UniProt Q92831) | enzyme activity | inhibitor | mobility shift |  | IC50 | ~6000 µM
CC(C)S[C@@H]1O[C@H](CO)[C@H](O)[C@H](O)[C@H]1O | Beta-galactosidase (lacZ, Escherichia coli K-12, UniProt P00722) | enzyme activity | inhibitor | fluorescence |  | Ki | 36 µM
CC[C@H]1NC(=O)[C@@H]2CSC(=N2)[C@@H](Cc2ccccc2)N(C)C(=O)[C@@H]2CCCN2C(=O)[C@H](C(C)C)N(C)C(=O)[C@H](Cc2ccccc2)OC(=O)[C@H](C)[C@@H](C)NC(=O)[C@@H]([C@@H](C)O)NC(=O)[C@@H](CC(C)C)N(C)C(=O)[C@@H]2CSC1=N2 | Dipeptidyl peptidase 8 (Homo sapiens, UniProt Q6V1X1) | enzyme activity | inhibitor |  |  | IC50 | 11.5 µM
COc1ccccc1N1CCN(Cc2coc3ccc(C)cc3c2=O)CC1 | HTR1D | ligand displacement |  | radioligand |  | Ki | 0.464 µM
COc1cc(Nc2ncc(F)c(Nc3ccc4c(n3)NC(=O)C(C)(C)O4)n2)cc(OC)c1OC | ALOX5 | enzyme activity | inhibitor |  |  | IC50 | 5.01 µM
CCOc1ccccc1N1CCN(Cc2coc3ccccc3c2=O)CC1 | HTR1D | ligand displacement |  | radioligand |  | Ki | 0.633 µM
CCCCCc1cc(O)c2c(c1)OC(C)(CCC=C(C)C)C=C2 (stereo not shown) | ALOX5 | enzyme activity in cells | inhibitor |  |  | IC50 | 1.5 µM
O=C(CCCN1CCN(c2ccccc2)CC1)c1ccc(F)cc1 | HTR1D | ligand displacement |  | radioligand |  | Ki | 0.169 µM
COC[C@H]1OC(=O)c2coc3c2[C@@]1(C)C1=C(C3=O)[C@@H]2CCC(=O)[C@@]2(C)C[C@H]1OC(C)=O | TGF-beta receptor type-2 (TGFBR2, Homo sapiens, UniProt P37173) | cell-free assay |  | competition with immobilised ligand |  | Kd | > 10 µM
COc1ccc(C(=O)CCN2CCN(c3ccccc3F)CC2)cc1 | HTR1D | ligand displacement |  | radioligand |  | Ki | 0.185 µM
Fc1ccc2onc(C3CCNCC3)c2c1 | Sodium-dependent serotonin transporter (Slc6a4, Rattus norvegicus, UniProt P31652) | ligand displacement |  | radioligand |  | Ki | > 10 µM
